Experimental data from paper PMC4827872 (Chemical research in toxicology, 2015).
Like-named read-outs stand apart in the source and are kept apart here. Where a SMILES comes first, the peptide text is derived from it. The star is where a group is joined. Cbz = O=C(OCc1ccccc1)*

Experiments:
[1] = human serum, cited from earlier work
[2] = target: T1, DIO2 (Homo sapiens, UniProt Q92813); assay: DIO2 activity in H4 glioma cells exposed to PBDEs/OH-BDEs; assay type: cell-based; conditions: for Significant DIO2 Effects in H4 Cells (%Ctrl): at the lowest dose that significantly decreased DIO2 activity; for decrease in DIO2 activity with MG132 coexposure: plus 10 µM MG132
T1 sequence (Q92813 1-273): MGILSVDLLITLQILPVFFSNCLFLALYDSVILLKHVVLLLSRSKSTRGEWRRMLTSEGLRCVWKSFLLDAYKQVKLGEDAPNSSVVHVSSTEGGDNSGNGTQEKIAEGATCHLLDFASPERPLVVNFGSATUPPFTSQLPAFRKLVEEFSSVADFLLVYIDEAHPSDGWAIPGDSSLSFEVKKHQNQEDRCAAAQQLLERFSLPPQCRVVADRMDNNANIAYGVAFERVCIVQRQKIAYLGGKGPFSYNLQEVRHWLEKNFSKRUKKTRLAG

[3] = system: cultured cells; assay: Cell viability; assay type: cell-based; conditions: for significant effects on viability: any doses less than 7.5 µM, 24 h; for decrease in viability: 5 µM, 24 h exposure
[4] = system: DIO2 mRNA; assay: DIO2 mRNA expression; assay type: cell-based, human; conditions: 6 h; for DIO2 mRNA expression level vs control: 3 doses
[5] = system: cultured cells; assay: Cell membrane damage; assay type: cell-based; conditions: 24 h; for significant effects on membrane damage: any doses less than 7.5 µM; for membrane damage vs control: doses less than 50 µM
Summary of the method: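 Cells in 96-well plates, switched to serum-free A-DMEM with 30 nM selenium 24 h beforehand, then exposed 24 h to test compound added from 1,000× DMSO stocks (final DMSO 0.1%). Membrane damage was read as glucose-6-phosphate dehydrogenase activity released into the medium. Values were normalized to well DNA content and to DMSO vehicle controls.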

[6] = target: T1, DIO2; assay: In vitro DIO2 kinetics and inhibition in microsomal preparations of H4 cells; assay type: biochemical; conditions: for concentrations at which DIO2 activity was inhibited / Vmax of DIO2 with inhibitor added: H4 microsomes; for concentrations at which DIO2 activity was inhibited: 2 nM T4
[7] = target: T1, DIO2; assay: DIO2 activity in primary human astrocyte cells exposed to test compounds; assay type: cell-based
Summary of the method: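 Primary human astrocytes were grown on gelatin-coated dishes, moved to serum-free A-DMEM (30 nM selenium) 24 h before use, and induced with 10 µM forskolin. Exposure was 6 h (0.1% DMSO), with 100 nM rT3 as positive control. Microsomes (100,000×g, 60 min) were incubated 75 min at 37°C with DTT/EDTA/glycerol buffer. Net T3 was measured by LC/MS/MS (fmol min−1 mg protein−1) and expressed as % vehicle control; n=8 from 2 experiments.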

[8] = Biotransformation assay in cultured cells; assay type: in vitro ADME, human; conditions: cells exposed for up to 48 h; 1 µM
[9] = substrate: NC(Cc1cc(I)c(Oc2cc(I)c(O)c(I)c2)c(I)c1)C(=O)O; assay: In vitro DIO2 kinetics and inhibition in microsomal preparations of H4 cells; assay type: biochemical, human; conditions: other: H4 microsomal fraction; T4 as substrate; no inhibitor; 37.0 °C
[10] = calculated assuming serum lipid 6.36 mg mL−1, ref 5
[11] = calculated assuming serum lipid 6.36 mg mL−1, ref 43
[12] = calculated assuming serum lipid 6.36 mg mL−1, ref 52
[13] = geometric mean or median, ref 5
[14] = geometric mean or median, ref 43
[15] = geometric mean or median, ref 52
[16] = calculated assuming serum lipid 6.36 mg mL−1, ref 53
[17] = geometric mean or median, ref 53
[18] = H4 cells, 5,000 nM, 6 h exposure
[19] = H4 glioma cells, doses of approximately 1–5 µM (abstract)
[20] = H4 cells, 500 nM, 6 h, relative to MG132 control
[21] = Homo sapiens, read-out: DIO2 mRNA expression ratio relative to the control value of 1.0
[22] = calculated assuming serum lipid 6.36 mg mL−1, ref 36

Brc1ccc(Oc2ccc(Br)cc2Br)c(Br)c1 [BDE-47]
Average Serum Concentration [1, 10]: 0.305 nM
Maximum Serum Concentration [1, 10]: 4.58 nM
Average Serum Concentration [1, 11]: 1.01 nM
Maximum Serum Concentration [1, 11]: 1.94 nM
Average Serum Concentration [1, 12]: 1.02 nM
Maximum Serum Concentration [1, 12]: 60.7 nM
Average Serum Concentration [1, 13]: 23.3 ng/g lipid
Average Serum Concentration [1, 14]: 77 ng/g lipid
Average Serum Concentration [1, 15]: 77.8 ng/g lipid
Maximum Serum Concentration ([1]; ref 5): 350 ng/g lipid
Maximum Serum Concentration ([1]; ref 43): 148 ng/g lipid
Maximum Serum Concentration ([1]; ref 52): 4,640 ng/g lipid
effect on DIO2 activity ([2]; H4 cells, any of the exposure concentrations, 6 h exposure): did not significantly alter
Significant DIO2 Effects in H4 Cells (%Ctrl) [2]: None
significant effects on viability [3]: not detected
DIO2 mRNA expression level vs control ([4]; H4 cells): not significantly different from control
significant effects on membrane damage [5]: not detected

Oc1c(Br)ccc(Oc2ccc(Br)cc2Br)c1Br [3-OH-BDE-47]
Average Serum Concentration [1, 16]: 0.020 nM
Average Serum Concentration [1, 17]: 1.6 ng/g lipid
lowest dose that significantly decreased DIO2 activity ([2]; H4 cells): ~1,000 nM
decrease in DIO2 activity ([2]; H4 cells, 1,000 nM, 1 h exposure): 71.1 ± 13.7%
decrease in DIO2 activity ([2]; H4 cells, 1,000 nM, 6 h exposure): 52.1 ± 8.5%
decrease in DIO2 activity ([2]; H4 cells, 1,000 nM, 12 h exposure): not significantly different from control
decrease in DIO2 activity [2, 18]: 68.2 ± 13.9%
decrease in DIO2 activity [2, 19]: 45–80%
Significant DIO2 Effects in H4 Cells (%Ctrl) [2]: 71.1%
decrease in viability [3]: 31.7 ± 7.8%
DIO2 mRNA expression level vs control ([4]; H4 cells): not significantly different from control
membrane damage vs control [5]: not significantly different from control
concentrations at which DIO2 activity was inhibited [6]: > 1 µM
Ki ([6]; read-out: Ki for DIO2, calculated from IC50, measured T4 concentration and Km): 1.6 µM

N[C@@H](Cc1ccc(Oc2cc(I)c(O)c(I)c2)c(I)c1)C(=O)O [rT3, 3,3’,5’ Triiodothyronine, reference compound]
decrease in DIO2 activity ([2]; H4 cells, 100 nM, 6 h, no inhibitor coexposure (Figure 8)): 55.9% ± 3.6
decrease in DIO2 activity with MG132 coexposure ([2]; H4 cells, 100 nM, 6 h): 25.8 ± 2.3%
decrease in DIO2 activity ([7]; primary human astrocytes, 100 nM, 6 h, positive control): 49.4 ± 4.1%

Brc1ccc(Oc2cc(Br)c(Br)cc2Br)c(Br)c1 [BDE-99]
Average Serum Concentration [1, 13]: 6.39 ng/g lipid
Average Serum Concentration [1, 14]: 3.0 ng/g lipid
Average Serum Concentration [1, 15]: 26.1 ng/g lipid
Maximum Serum Concentration ([1]; ref 5): 225 ng/g lipid
Maximum Serum Concentration ([1]; ref 43): 33 ng/g lipid
Maximum Serum Concentration ([1]; ref 52): 1,200 ng/g lipid
inhibition at 0.5 µM ([2]; 6 h, read-out: decrease in DIO2 activity, H4 cells, 500 nM, 6 h exposure): 82.9 ± 6.7%
inhibition at 2.5 µM ([2]; 6 h, read-out: decrease in DIO2 activity, H4 cells, 2,500 nM, 6 h exposure): 80.8 ± 4.7%
inhibition at 0.5 µM ([2]; 12 h, read-out: decrease in DIO2 activity, H4 cells, 500 nM, 12 h exposure): 64.6 ± 2.8%
decrease in DIO2 activity with MG132 coexposure [2, 20]: 45.5 ± 3.8%
decrease in DIO2 activity ([2]; H4 cells, doses of 500 nM or greater (abstract)): up to 80%
Significant DIO2 Effects in H4 Cells (%Ctrl) [2]: 82.9%
decrease in DIO2 activity ([2]; both cell types (primary astrocytes and H4 glioma), exposure for a few hours): approximately 50%
significant effects on viability [3]: not detected
mrna remaining at 0.5 µM [4, 21]: 63 ± 6%
mrna remaining at 2.5 µM [4, 21]: 59 ± 10%
metabolites formed in cells or cell culture media [8]: Neither OH-BDEs nor debrominated PBDE metabolites were detected
significant effects on membrane damage [5]: not detected
inhibition at 0.5 µM ([7]; 6 h, read-out: decrease in DIO2 activity): 51.8 ± 8.6%
decrease in DIO2 activity ([7]; primary astrocyte cells, doses of 500 nM or greater (abstract)): 50%
Ki [6]: 33.3 µM
concentrations at which DIO2 activity was inhibited [6]: > 1 µM
Vmax of DIO2 with inhibitor added ([6]; 20 µM BDE-99 added): 50.6 ± 5.6 fmol min^−1 mg protein^−1
inhibition at 90 µM ([6]; read-out: maximum inhibition of DIO2): 45%

CC(C)C[C@@H](C=O)NC(=O)[C@H](CC(C)C)NC(=O)[C@H](CC(C)C)NC(=O)OCc1ccccc1 [MG132, reference compound] (Cbz-Leu-Leu-Leu-aldehyde)
increase in basal DIO2 activity ([2]; H4 cells, 10 µM): 73.5 ± 17.9%

Oc1cc(Br)cc(Br)c1Oc1ccc(Br)cc1Br [6-OH-BDE-47]
Average Serum Concentration [1, 22]: 0.0022 nM
Maximum Serum Concentration [1, 22]: 0.137 nM
Average Serum Concentration [1, 16]: 0.13 nM
Average Serum Concentration ([1]; geometric mean or median, ref 36): 0.17 ng/g lipid
Average Serum Concentration [1, 17]: 9.9 ng/g lipid
Average Serum Concentration ([1]; geometric mean or median, ref 54): 0.0131 nM
Maximum Serum Concentration ([1]; ref 36): 10.8 ng/g lipid
Maximum Serum Concentration ([1]; ref 54): 0.336 nM
lowest dose that significantly decreased DIO2 activity ([2]; H4 cells): 5,000 nM
decrease in DIO2 activity [2, 18]: 57.1 ± 11.4%
decrease in DIO2 activity [2, 19]: 45–80%
Significant DIO2 Effects in H4 Cells (%Ctrl) [2]: 57.1%
decrease in viability [3]: 32.0 ± 8.2%
DIO2 mRNA expression ratio relative to the control value of 1.0 ([4]; H4 cells, 5,000 nM, normalized to RPL13A): 0.59 ± 0.08
membrane damage vs control [5]: not significantly different from control

Oc1cc(Oc2cc(Br)c(Br)cc2Br)c(Br)cc1Br [5’-OH-BDE-99]
Average Serum Concentration [1, 17]: 22 ng/g lipid
inhibition at 1 µM ([2]; 6 h, read-out: decrease in DIO2 activity, H4 cells, 1,000 nM, 6 h exposure): 57.4 ± 1.2%
inhibition at 5 µM ([2]; 6 h, read-out: decrease in DIO2 activity, H4 cells, 5,000 nM, 6 h exposure): 63.6 ± 2%
inhibition at 1 µM ([2]; 12 h, read-out: decrease in DIO2 activity, H4 cells, 1,000 nM, 12 h exposure): 55.7 ± 5.4%
lowest dose that significantly decreased DIO2 activity ([2]; H4 cells): ~1,000 nM
decrease in DIO2 activity with MG132 coexposure [2, 20]: 37.0 ± 2.6%
decrease in DIO2 activity [2, 19]: 45–80%
Significant DIO2 Effects in H4 Cells (%Ctrl) [2]: 57.4%
significant effects on viability [3]: not detected
mrna remaining at 5 µM [4, 21]: 64 ± 12%
significant effects on membrane damage [5]: not detected
IC50 [6]: 16.6 ± 1.1 µM
Ki [6]: 7.11 µM
concentrations at which DIO2 activity was inhibited [6]: > 1 µM
Vmax of DIO2 with inhibitor added ([6]; 15 µM 5’-OH-BDE-99 added): 47.2 ± 8.0 fmol min^−1 mg protein^−1

B1: DIO2 (Homo sapiens) (protein)
chain: T1 sequence (Q92813 1-273)
Km [9]: 3.49 ± 0.94 nM
Vmax [9]: 47.5 ± 2.9 fmol min^−1 mg protein^−1
